In the library only some 6% were active in any assay of this set; here they are far more common.
PostGolgi yeast: growth inhibition of a yeast mutant, post-Golgi transport screen. post-Golgi transport phenotypic cell assay. AID 739. 0.9% of 98,000 active. inhibition, % at 10 µM;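 further: yeast cells grown in 1536-well plates; yeast grown about 18 h at 30C before absorbance read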
Ecoli tolC: E. coli tolC mutant growth inhibition | 2.2% of 65,000 active | AID 573 | growth inhibition, % at 10 µM (by protocol) | E. coli BW25113 tolC mutant growth, OD615;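 active means growth inhibition at or above a cutoff equal to the mean over every tested compound plus 3 SD, cut at about 60% in these data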;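 further: growth measured after 20 h incubation at 37 °C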
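Test system: E. coli BW25113 ΔtolC::kan bacteria; incubation: 37 °C, 20 h exposure; medium: LB broth supplemented with 50 µg/mL kanamycin; read-out basis: percent growth inhibition; signal: A615 absorbance measurement; compound: 10 µM final, single dose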
EphB4 ephrin blk: blocks human EphB4 binding to ephrin-B2. inhibition, % at 7 µM. P54760. EphB4 LBD / TNYL-RAW-Alexa532 peptide, fluorescence polarization. 0.15% of 97,000 active;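 active means inhibition above the screen-wide mean inhibition plus 3 SD, cut at about 15% in these data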;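 further: 0% = DMSO wells and 100% = excess unlabeled TNYL-RAW peptide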
PostGolgi ctrl: inhibits growth of the yeast control strain; efflux-deficient yeast background strain, growth absorbance A615, 16 h; inhibition, % at 10 µM; 5% of 98,000 active; AID 738
Ecoli WT expand: growth inhibitors of E. coli BW25113 wild type. OD600 absorbance. growth inhibition, % at 100 µM. 0.15% of 98,000 active. AID 710;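 active means growth inhibition above about 50% at one test dose, limit read from the data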;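 further: growth measured after 20 h incubation at 37 °C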
Starred values were filed as active, the others as inactive. Unless noted, no stated cut-off is given here; in the data, active means inhibition above about 30%; inactive means the rest.

What do the screens show for `Cc1ccc(C)n1-n1cnc2sc(-c3ccccc3)cc2c1=O`?
PostGolgi yeast: -7.3; Ecoli tolC: 88.2*; EphB4 ephrin blk: -7.0; PostGolgi ctrl: 26.2; Ecoli WT expand: -15.0

Results for CCCCCNc1nc(-c2ccccc2)cs1 ?
PostGolgi yeast: 3.0; EphB4 ephrin blk: -1.1; PostGolgi ctrl: -4.4; Ecoli WT expand: -6.0

How did CCN(c1ccc2c(c1)OCO2)S(=O)(=O)c1cc(Br)cc2c1N(C(C)=O)CC2 do in these assays?
PostGolgi yeast: -4.0; EphB4 ephrin blk: -10.3; PostGolgi ctrl: 9.3; Ecoli WT expand: 1.0

How did C=C(C)COc1ccc(-c2ncncc2Oc2ccc(OC)cc2)c(O)c1 do in these assays?
PostGolgi yeast: 65.6*; Ecoli tolC: 65.8*; EphB4 ephrin blk: 0.3; PostGolgi ctrl: 19.1; Ecoli WT expand: 0.0

What do the screens show for `O=C(CSc1ncc(-c2ccccc2)n1C1CCCC1)N1CCc2ccccc21`?
PostGolgi yeast: -2.9; EphB4 ephrin blk: 1.4; PostGolgi ctrl: 4.3; Ecoli WT expand: -2.0

Results for Cc1cc(C)nc(N2CCCC(C(=O)Nc3cc(F)ccc3C)C2)n1 (centres undefined) ?
PostGolgi yeast: 2.8; Ecoli tolC: 12.8; EphB4 ephrin blk: 8.6; PostGolgi ctrl: 30.1*; Ecoli WT expand: 0.0

Results for CCCn1c(SCC(=O)Nc2ccccc2C(=O)OC)nc2c1c(=O)n(C)c(=O)n2C ?
PostGolgi yeast: -10.3; Ecoli tolC: 12.8; EphB4 ephrin blk: 8.6; PostGolgi ctrl: 14.9; Ecoli WT expand: -11.0

What do the screens show for `O=C(CN1CCN(S(=O)(=O)c2ccc(Br)cc2)CC1)Nc1ccccc1F`?
PostGolgi yeast: -13.7; Ecoli tolC: 11.7; PostGolgi ctrl: 53.6*; Ecoli WT expand: -10.0

How did Cn1c(-c2c(N)n(CCCc3ccccc3)c3nc4ccccc4nc23)nc2ccccc21 do in these assays?
PostGolgi yeast: 25.3; EphB4 ephrin blk: 11.2; PostGolgi ctrl: 17.1; Ecoli WT expand: -20.0

How did N#Cc1nc(-c2cccs2)oc1N1CCN(Cc2ccccc2)CC1 do in these assays?
PostGolgi yeast: 2.4; Ecoli tolC: 39.2; EphB4 ephrin blk: -5.4; PostGolgi ctrl: 14.5; Ecoli WT expand: -19.0

Results for CCCCN(C)S(=O)(=O)c1ccc(C(=O)Nc2nnc(CSC)o2)cc1 ?
PostGolgi yeast: -5.8; Ecoli tolC: 98.5*; EphB4 ephrin blk: -6.4; PostGolgi ctrl: 2.5; Ecoli WT expand: 14.0

How did CC(C)=C1C2CCC1C1C(=O)N(NC(=O)COc3ccc(C(C)(C)C)cc3)C(=O)C21 (centres undefined) do in these assays?
PostGolgi yeast: -8.0; EphB4 ephrin blk: 0.1; PostGolgi ctrl: 25.4; Ecoli WT expand: -8.0

Results for Cc1ccc2c(c1)CCCN2C(=O)c1cc2ccccc2oc1=O ?
PostGolgi yeast: -1.4; EphB4 ephrin blk: 2.3; PostGolgi ctrl: 18.1; Ecoli WT expand: 0.0

What do the screens show for `Cc1ccc(C)c(N2CCN(C(=O)CNS(=O)(=O)c3cccs3)CC2)c1`?
PostGolgi yeast: -7.3; EphB4 ephrin blk: -0.3; PostGolgi ctrl: 16.3; Ecoli WT expand: -10.0

How did Cc1ccc(/C=C/C(O)=C2/C(=O)N(C)C3(C)CC2c2ccccc2O3)cc1 (centres undefined) do in these assays?
PostGolgi yeast: 6.9; EphB4 ephrin blk: -4.7; PostGolgi ctrl: 44.4*; Ecoli WT expand: -3.0

How did Cc1csc2ncc(C(=O)Nc3ccon3)c(=O)n12 do in these assays?
PostGolgi yeast: 2.3; Ecoli tolC: -37.2; EphB4 ephrin blk: -5.3; PostGolgi ctrl: 41.0*; Ecoli WT expand: 1.0

How did COc1ccc(-c2noc(-c3ccccc3C(=O)NCc3ccco3)n2)cc1OC do in these assays?
PostGolgi yeast: -2.2; Ecoli tolC: 9.3; EphB4 ephrin blk: 4.5; PostGolgi ctrl: 30.9*; Ecoli WT expand: -10.0

What do the screens show for `N/C(=N\OC(=O)C(c1ccccc1)c1ccccc1)c1cccnc1`?
PostGolgi yeast: -2.5; EphB4 ephrin blk: 1.4; PostGolgi ctrl: 39.5*; Ecoli WT expand: 0.0

What do the screens show for `Cc1cccc(N=c2oc3cc(O)ccc3cc2C(N)=O)c1`?
PostGolgi yeast: 12.1; Ecoli tolC: 97.5*; EphB4 ephrin blk: -1.6; PostGolgi ctrl: 17.6; Ecoli WT expand: 8.0

What do the screens show for `Cc1ccc(S(=O)(=O)N(CC(=O)N2CCC(C(N)=O)CC2)c2cccc(C(F)(F)F)c2)cc1`?
PostGolgi yeast: 42.8*; Ecoli tolC: -2.3; EphB4 ephrin blk: 0.1; PostGolgi ctrl: 4.6; Ecoli WT expand: -10.0

How did Cc1cc(=O)[nH]c(SCC(=O)c2c(N)n(C)c(=O)n(C)c2=O)n1 do in these assays?
PostGolgi yeast: -7.2; EphB4 ephrin blk: 3.0; PostGolgi ctrl: 3.1; Ecoli WT expand: -3.0

What do the screens show for `CC1=C(C(=O)Nc2ccccc2)C(c2sccc2C)n2nnnc2N1` (centres undefined)?
PostGolgi yeast: -6.9; EphB4 ephrin blk: 1.0; PostGolgi ctrl: 4.4; Ecoli WT expand: -1.0

How did C=CCNC(=O)c1ccc2c(c1)nnn2C do in these assays?
PostGolgi yeast: -5.0; Ecoli tolC: -5.5; EphB4 ephrin blk: 5.3; PostGolgi ctrl: 5.6; Ecoli WT expand: 3.0

How did Cc1cc(C(=O)NNC(=S)NC(C)c2ccccc2)c2ccccc2n1 (centres undefined) do in these assays?
PostGolgi yeast: 4.4; EphB4 ephrin blk: 10.5; PostGolgi ctrl: -0.9; Ecoli WT expand: 3.0

How did COc1ccccc1N1CCN(C(=O)C2c3ccccc3Oc3ccccc32)CC1 do in these assays?
PostGolgi yeast: 17.4; Ecoli tolC: 15.3; EphB4 ephrin blk: -1.8; PostGolgi ctrl: 41.6*; Ecoli WT expand: -2.0

Results for O=C(CCCOc1ccc(Cl)cc1Cl)Nc1ccncc1 ?
PostGolgi yeast: 24.8; EphB4 ephrin blk: 5.0; PostGolgi ctrl: 61.5*; Ecoli WT expand: 2.0

Results for O=C1CC(=C2c3ccccc3-c3ccccc32)C(=O)N1CCN1CCN(c2cccc(Cl)c2)CC1 ?
EphB4 ephrin blk: -3.1

How did COCCN=C1Sc2nc3c(C)cccc3cc2CN1Cc1ccco1 do in these assays?
PostGolgi yeast: -4.6; EphB4 ephrin blk: 3.1; PostGolgi ctrl: 10.3; Ecoli WT expand: -5.0

How did C=CCNc1ncnc2c1[nH]c1ccc(C)cc12 do in these assays?
PostGolgi yeast: 27.0; Ecoli tolC: 90.5*; EphB4 ephrin blk: 8.4; PostGolgi ctrl: 18.5; Ecoli WT expand: 82.0*

How did CC1(C)NC(=O)N(CCOCCOc2c(Cl)cc(Cl)cc2Cl)C1=O do in these assays?
PostGolgi yeast: -4.7; EphB4 ephrin blk: -2.2; PostGolgi ctrl: 4.1; Ecoli WT expand: -5.0

What do the screens show for `Cc1nc(N2CCN(Cc3ccc4c(c3)OCO4)CC2)c2oc3ccccc3c2n1`?
Ecoli tolC: 95.2*

How did COc1cccc(Oc2cnc(N)nc2-c2ccc(OC)cc2O)c1 do in these assays?
PostGolgi yeast: -1.5; Ecoli tolC: 33.5; EphB4 ephrin blk: 6.7; PostGolgi ctrl: 5.8; Ecoli WT expand: 1.0

How did CCn1c(SCC(=O)N2CCCC2)nc2ccccc2c1=O do in these assays?
PostGolgi yeast: -5.3; Ecoli tolC: -7.2; EphB4 ephrin blk: -10.5; PostGolgi ctrl: 12.3; Ecoli WT expand: -4.0

Assay outcomes from PubChem.
